Data from ChEMBL document CHEMBL1250520, “Antitumor agents. 280. Multidrug resistance-selective desmosdumotin B analogues” (2010).
Calls of active or inactive are those of the source. No cut-off for these calls is given here.

Key:
[1] = Anticancer activity against human KBVIN cells after 3 days by SRB assay; format: functional; conditions: 72 h, read-out: ED50 (the source's name)
How it was run: (§1)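 Cells seeded at 1500–7500 per well, compounds added from DMSO-diluted stock, grown 3 days in RPMI-1640 with 25mM HEPES, 0.25% sodium bicarbonate, 10% FBS and kanamycin. Attached cells fixed in cold 50% TCA, stained with 0.4% sulforhodamine B, absorbance read at 562 nm after dye solubilization. ED50 is the 50% growth-reduction concentration, averaged from at least three independent determinations.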

Hep 3B2 = experiment: Selectivity ratio of GI50 for human Hep3B cells to ED50 vincristine-resistant Hep3B cells; format: functional
[2] = Selectivity ratio of ED50 for human KB cells to ED50 for human KBVIN cells; format: functional
How it was run: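 Ratio of KB ED50 to KB-VIN ED50. Both values come from a 3-day sulforhodamine B assay with absorbance read at 562 nm. Cells were seeded at 1500–7500 per well and dosed from DMSO-diluted stock. Each ED50 is the mean of at least three independent determinations.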

KBVIN [3] = experiment: Induction of apoptosis in human KBVIN cells assessed as DNA fragmentation after 1 days by ELISA; format: functional, cell-based
How it was run: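 Apoptosis in KB-VIN cells, including co-treatment with verapamil, read out by a Cell Death Detection ELISA PLUS kit.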

[4] = Anticancer activity against vincristine-resistant human Hep3B cells after 3 days by SRB assay; format: functional, Hep 3B2; conditions: 72 h
KBVIN [5] = experiment: Inhibition of Pgp efflux pump in human KBVIN cells by calcein AM assay; format: cell-based
How it was run: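 KB-VIN cells, 10,000 per well, were grown 24 h in RPMI-1640 with 5% FBS. They were preincubated with compounds for 30 min at 37°C, then given fresh medium with 1 µM calcein-AM plus compounds for 30 min at 37°C in the dark. After cold PBS wash and hypotonic Tris-HCl lysis, fluorescence was read at Ex 494/Em 517 nm. Data pooled from two or more independent experiments.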

[6] = Anticancer activity against human Hep3B cells after 3 days by SRB assay; format: functional, Hep 3B2; conditions: 72 h
KB = experiment: Anticancer activity against human KB cells after 3 days by SRB assay; format: functional; conditions: 72 h, read-out: ED50 (the source's name); how it was run: as §1

EC50 (KB): > 237000 nM
Structure (SMILES): CCC1=C(O)c2c(oc(-c3ccccc3)cc2=O)C(CC)(CC)C1=O [6,8,8-TRIETHYL DESMOSDUMOTIN B]
EC50 [1]: 1070 nM
RatioGI50 (Hep 3B2): 30
Ratio ED50 [2]: >221
Activity (KBVIN [3]): Active
GI50 [4]: 1570 nM
inhibition (KBVIN [5]): inactive
GI50 [6]: 47600 nM
